Source: PubChem BioAssay (several laboratories)
Apaf1 inhib: human Apaf-1 inhibition; inhibition, % at 20 µM; reconstituted apoptosome caspase-3 activity, DEVD-Rh110 fluorescence; hit rate 0.71% among 330,000; active = inhibition of at least 40% at 20 µM;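 note: plate controls were DMSO wells for no effect and DEVD-CHO caspase inhibitor wells for full effect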
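System: Apoptosome proteins | Medium: Hepes pH 7.5 with detergent and BSA | Also added: Cytochrome c trigger plus (Z-DEVD)2-Rh110 caspase-3 substrate | Incubation: 30 min compound preincubation, 50 min activation, room temperature | Detection: Rhodamine 110 fluorescence at Ex 480/Em 540 nm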
ZTA counter: counter-screen for EBNA-1 inhibitors: inhibitors of Epstein-Barr virus ZTA | ZTA-DNA binding, fluorescence polarization | hit rate 0.15% among 320,000 | P03206 | inhibition, % at 11 µM; in the data active = inhibition above about 33%
proCasp7 act: counter-screen: procaspase-7 (human) activation. recombinant procaspase-7, Ac-DEVD-pNA absorbance 405 nm; D23A/D198A/D206A triple mutant, cannot self-cleave; scale: DMSO 0, 5 µM enzyme 100. P55210. activation, % at 8.5 µM. hit rate 0.093% among 330,000. AID 463210;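 active = percent activation above the screen-wide mean plus 3 SD, cut at about 25% in these data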
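Replicates: singlicate. Assay system: Procaspase-7 triple mutant (PC-7 D3A). Signal: 405 nm absorbance of p-nitroaniline. Times: 1 h preincubation, 2 h reaction. Buffer or medium: Zinc-free HEPES pH 7.4 with 300 mM NaCl, 0.01% Triton X-100. Also added: DEVD-pNA substrate. Benchmarks: DMSO wells as 0%, DMSO with 5 µM added PC-7 as 100%.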
EBNA-1 inh: blocks EBNA-1 binding to DNA. EBNA-1 DNA binding, fluorescence polarization. hit rate 0.34% among 300,000. inhibition, % at 14.8 µM; in the data active = inhibition above about 28%
proCasp3 act: activators of human procaspase-3. recombinant procaspase-3 D3A, Ac-DEVD-pNA absorbance 405 nm. P42574. AID 463141. activation, % at 8.5 µM. hit rate 0.11% among 330,000;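 active = activation above the mean of all tested compounds plus 3 SD, cut at about 21% in these data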;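 note: 0% = DMSO alone and 100% = DMSO wells spiked with extra 5 µM PC-3 D3A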
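Assay system: Procaspase-3 D3A mutant, all three cleavage aspartates alanine. Buffer or medium: Zinc-free HEPES saline buffer with Triton X-100. Times: 1 h compound preincubation, 2 h substrate hydrolysis at 25 °C. Measured by: 405 nm absorbance of p-nitroaniline, reads at 0 and 120 min. Read-out basis: percent activation relative to control range. Replicates: singlicate.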
GSTO1 inh: GSTO1 inhibition, counter-screen for RBBP9 inhibitors; P78417; recombinant GSTO1, activity-based probe fluorescence polarization; inhibition, % at 5.96 µM; hit rate 1.1% among 300,000; AID 1974;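 active = inhibition above the campaign mean inhibition plus 3 SD, cut at about 35% in these data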;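 note: 0% = GSTO1-1 with DMSO and 100% = wells lacking GSTO1-1 enzyme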
Zta DNA confirm: EBV ZTA DNA binding inhibition, confirmation | shares compounds with ZTA counter | Zta-ZRE DNA binding, fluorescence polarization | inhibition, % at 11.1 µM | hit rate 30% among 320 | AID 2361;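 active = mean inhibition across triplicate runs above the hit threshold derived for the original primary screen, cut at about 33% in these data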;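 note: 0% = Zta with DMSO and 100% = wells lacking Zta protein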
EBNA-1 counter: EBNA-1 DNA binding inhibition, counter-screen for ZTA | shares compounds with ZTA counter | fluorescence polarization | inhibition, % at 14.8 µM | 320 tested, under 10 active
proCasp7 act trip: counter-screen for procaspase-3 activators: activators of human procaspase-7. recombinant procaspase-7, Ac-DEVD-pNA absorbance; asp23/198/206-to-Ala mutant, cannot self-cleave. activation, % at 8.5 µM. AID 488941. shares compounds with proCasp3 act. 210 tested, under 10 active;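 active = mean activation above a set limit taken from an earlier procaspase-7 screen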;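 note: 0% = DMSO wells and 100% = DMSO plus 5 µM procaspase-7 enzyme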
proCasp3 confirm: confirmation of human procaspase-3 activators; shares compounds with proCasp3 act; recombinant PC-3 D3A, Ac-DEVD-pNA absorbance 405 nm; 100% is higher-enzyme control; activation, % at 8.5 µM; hit rate 10% among 210;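 active = mean activation above a set limit carried over from the earlier primary screen, cut at about 22% in these data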
Apaf-1 inh conf: Apaf-1 inhibition, single-dose confirmed. shares compounds with Apaf1 inhib. reconstituted apoptosome, caspase-3 DEVD-Rh110 fluorescence. inhibition, % at 20 µM. hit rate 25% among 1,800;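 active = mean inhibition of at least 40% at 20 µM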;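 note: plate controls were DMSO wells for no effect and DEVD-CHO caspase inhibitor control wells for full effect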
Rh110 quench: interferes with Rh110 fluorescence, flagging false Apaf-1 inhibitors; shares compounds with Apaf1 inhib; Rh110 fluorescence interference, quenched caspase reaction; activation (fluorescence interference), % at 20 µM; 1,800 tested, under 10 active; AID 504615;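 active = signal rise of 40% or more at 20 µM, treated as a fluorescence artifact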
Apaf1 inh interf: counter-screen for Apaf-1 inhibitors: fluorescence interference, dose response | shares compounds with Apaf1 inhib | fluorescence interference counterscreen, Apaf-1 assay format | IC50, µM | 460 tested, under 10 active
An asterisk follows results filed as active; . = no result given; + = active, no number. Compounds with a hit are over-represented: about 1.8% of the library has one in this group of screens. Unless noted, the rule behind the calls is not given here.

SMILES	Apaf1 inhib	ZTA counter	proCasp7 act	EBNA-1 inh	proCasp3 act	GSTO1 inh	Zta DNA confirm	EBNA-1 counter	Apaf-1 inh conf	Rh110 quench	Apaf1 inh interf	others
Cc1ccc(N(CC(=O)NCc2ccc(F)cc2)C(=O)c2snc(C(N)=O)c2N)cc1C	6	14	11	-9	5	-4	.	.	.	.	.
CCN(CC)CCOC(=O)c1ccc(N/C=C(/C#N)c2nc(-c3cccc(OC)c3)cs2)cc1	55*	40*	-21	-2	-63	-3	3	-13	7	3	.
CCN(CC)CCOC(=O)c1ccc(N/C=C(/C#N)c2nc(-c3ccc(OC)c(OC)c3)cs2)cc1	55*	74*	8	2	-10	7	51*	20	67*	12	>100
C#CCOCCOCCOCCNc1nc(N2CCN(C(=O)CCCCCCCCCCNC(=O)[C@@H](CCC(=O)O)n3cc(CCCCCN)nn3)CC2)nc(N2CCN(C(=O)CCCCCCCCCCNC(=O)[C@H](CCCCN)n3cc(C[C@@H](C)CC)nn3)CC2)n1	72*	54*	6	-2	10	3	-12	-3	50*	7	>100
Cc1ccc(NC(=O)c2ccc3nccnc3c2)c(C)c1	-4	-4	1	5	1	1	.	.	.	.	.
CN(C(=O)COC(=O)/C=C/c1cccs1)C1CCCCC1	5	.	9	.	3	.	.	.	.	.	.
C#CCOCCOCCOCCNc1nc(N2CCN(C(=O)CCCCCCCCCCNC(=O)[C@H](CCCCN)n3cc(C)nn3)CC2)nc(N2CCN(C(=O)CCCCCCCCCCNC(=O)[C@H](CCCN=C(N)N)n3cc(C[C@@H](C)CC)nn3)CC2)n1	75*	51*	-2	-2	-2	-5	47*	-3	57*	4	>100
CCCCCCCCCCCCCCCC[N+](C)(C)CCN(Cc1ccc(OC)cc1)c1ncccn1	98*	35*	-2	6	-8	4	77*	3	92*	30	>100
O=[N+]([O-])c1cc(Br)c(Nc2ccccc2)c([N+](=O)[O-])c1	15	11	-1	8	-1	13	.	.	.	.	.
O=C(O)c1nn(CCOc2ccccc2F)c(=O)c2ccccc12	7	-2	6	9	22*	4	.	.	.	.	.	proCasp7 act trip=0;proCasp3 confirm=3
CC1=[N+](C)c2ccc3ccccc3c2C1(C)C	42*	+	0	1	-7	-68	69*	18	16	1	.
O=C(Nc1cccc(Cl)c1N1CCOCC1)c1cccs1	-4	1	13	2	-6	-9	.	.	.	.	.
Oc1cccc(Nc2ccccc2)c1	-2	7	-10	.	0	.	.	.	.	.	.
Nc1ccc(N2CCOCC2)c2nonc12	84*	55*	-32	-3	-20	86*	2	7	33	-6	.
O=C(/C=C/c1ccc(O)cc1)c1c(O)cc(O)cc1O	-10	2	7	-6	12	13	.	.	.	.	.
O=C(O)C[C@@H](CNC(=O)COc1ccc2ccc(=O)oc2c1)c1ccc(Cl)cc1	-5	2	6	12	6	-3	.	.	.	.	.
